Only some compounds are listed: those with a hit (about 5.6% of all), similar ones and a draw of the others.
CHOP inhibitor – blocks CHOP induction under ER stress; inhibition, % at 10 µM; CHO-K1 CHOP-promoter luciferase, tunicamycin-induced, 15-18 h; AID 2732; 3.8% of 220,000 active;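 active = compounds that reduced the stress-induced luciferase reporter signal by more than about 70% of percent inhibition, limit read from the data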;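 also: 0% = tunicamycin plus vehicle and 100% = wells without tunicamycin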
MPTP block – blocks calcium-induced mitochondrial swelling. isolated mouse mitochondria, Ca2+ swelling absorbance, 30 min. inhibition, % at 10 µM. 1.4% of 360,000 active. AID 602449;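 active = inhibition of 50% or more, scaled per plate between neutral and stimulator controls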;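 also: 0% = DMSO wells given calcium and 100% = 1 mM EGTA wells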
UPR CHOP act – activators of apoptotic arm of unfolded protein response (CHOP). activation, % at 10 µM. 0.34% of 330,000 active. CHO-CHOP luciferase reporter, UPR activation, luminescence; percent of tunicamycin response over DMSO baseline. AID 449763;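 active = at 10 µM dose, activation of 40% or more, normalized to positive control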;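 also: 100% = tunicamycin at 10 µg/mL and 0% = DMSO alone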
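Test system: CHO CHOP reporter cells. Input: 500 CHO-CHOP cells per well. Medium: F12 with 10% FBS. Technique: luciferase luminescence. Measure: percent activation relative to tunicamycin control. Dosing: 10 µM compound, 0.5% DMSO. Timing: 16-18 h cell attachment, then 6 h compound exposure, 37 °C.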
UPR XBP1 act – activators of adaptive arm of unfolded protein response (XBP1) | CHO-XBP1 luciferase reporter, IRE1-XBP1 UPR activation, luminescence; percent of tunicamycin response, DMSO as zero | 0.33% of 330,000 active | AID 463104 | activation, % at 20 µM;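 active = versus positive control, 20 µM dose yields 30% or more activation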;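 also: 100% = tunicamycin at 10 µg/mL and 0% = DMSO only wells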
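Material: CHO-XBP1 cells stably carrying IRE1-XBP1-driven luciferase reporter | Medium: F12 with 10% serum | Compound dosing: 20 µM single concentration, DMSO 1% | Incubation: Overnight seeding at 37 °C, 6 h compound treatment at 37 °C | Detection: Steady-Glo luminescence read | Read-out basis: % activation of reporter signal versus tunicamycin and DMSO controls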
GRIN3A LBD mod – modulators (binders) of human NR3A ligand-binding domain; NR3A LBD differential scanning fluorimetry, Tm shift; 0% = protein alone, 100% = glycine-bound protein; Tm shift relative to glycine control, % at 25 µM; 2.5% of 340,000 active; AID 1259313;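 active = melting temperature shift of at least 10% of the positive control shift, at one fixed dose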
aDG glyco act – increases alpha dystroglycan glycosylation | Pro5-aDG cells, alpha-DG glycosylation AlphaScreen (IIH6); 0% Pro5, 100% B10-LARGE cell signal | activation, % at 10 µM | 0.22% of 360,000 active | AID 624168;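 active = activation of at least 8% versus controls, or a plate z-score of at least 8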;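 also: Pro5 are CHO cells carrying HIG-tagged alpha-DG that lacks glycosylation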
Rh123 counter – mitochondrial membrane potential, counter-screen. AID 624504. inhibition, % at 10 µM. shares compounds with MPTP block. isolated mitochondria, Rhodamine 123 fluorescence. 78% of 5,000 active; in the data active = inhibition above about 22%;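 also: 0% = DMSO vehicle and 100% = positive control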
MPTP abs DR – MPTP inhibition, dose response swelling confirmation; shares compounds with MPTP block; isolated mitochondria swelling, absorbance; IC50, µM; 58% of 780 active; AID 651561; in the data active = IC50 below about 20 µM
MPTP cs DR – counter-screen for mitochondrial permeability transition pore inhibitors, dose response; isolated mitochondria counterscreen, fluorescence read-out; 49% of 780 active; IC50, µM; shares compounds with MPTP block; AID 651564; in the data active = IC50 below about 80 µM
Starred values were filed as active, the others as inactive; / = not tested or not shown; ! = not active in a repeat.

SMILES | CHOP inhibitor | MPTP block | UPR CHOP act | UPR XBP1 act | GRIN3A LBD mod | aDG glyco act | Rh123 counter | others
CN1c2ccccc2C(O)=C(C(=S)Nc2ccc(F)c(Cl)c2)S1(=O)=O | 45 | 89* | 0 | 0 | 27* | 0 | 72*
CCN1/C(=C/C=C/c2sc3ccccc3[n+]2CC)Sc2ccccc21 | / | 136* | -7 | -12 | -3 | 1 | 84*
CN(CCC#N)C(=O)COC(=O)c1ccc(CNS(=O)(=O)c2ccc(F)c(Cl)c2)cc1 | 19 | 0 | 0 | -1 | -2 | 0 | /
Cc1cc(OCC(=O)Nc2ccncc2)ccc1Cl | / | 98* | 1 | -3 | 0 | 0 | 88*
COc1cc(Br)c(/C=C/c2ccc3cccc(O)c3n2)cc1OC | / | 0 | 5 | 3 | 3 | -1 | /
Cc1cccc(C(=O)NC(=S)NNC(=O)COc2c(C)cccc2C)c1 | -32 | 87* | -3 | -4 | -7 | 0 | -7 | MPTP abs DR=6.7*;MPTP cs DR=39*
O=[N+]([O-])c1ccc2nc(/C=C/c3ccc(Cl)cc3)[nH]c2c1 | 59 | 90* | 6 | 5 | 2 | 1 | 80*
CC(C)c1ccc(CNc2nc(NCC3CC3)nc3ccsc23)cc1 | / | 80* | / | / | / | 5 | 99*
O=C(CSc1nc2ccc(Cl)cc2[nH]1)NCCc1ccc(Cl)cc1 | 62 | 69* | -1 | -3 | 2 | 0 | 60*
NC(=O)C1CCCN(CC(=O)Nc2cc(S(=O)(=O)N3CCOCC3)ccc2N2CCCC2)C1 (stereo unspecified) | / | 0 | -1 | -5 | 0 | 0 | /
COc1ccc(NC(=O)C2CCN(S(=O)(=O)c3ccc(Cl)c(C(F)(F)F)c3)CC2)cn1 | / | 0 | / | / | / | 0 | /
Cc1nn(-c2ccccc2)c(Cl)c1/C=C1\SC(=S)NC1=O | -20 | 54* | 1 | 0 | -5 | 0 | 66*
FC(F)Sc1ccc(NC(=S)NC(c2ccccc2)c2ccccc2)cc1 | 54 | 98* | 7 | 8 | 28* | 2 | 63*
COc1ccc(-c2csc(Nc3cc(C)ccn3)n2)cc1OC | / | 1 | 8 | 3 | -1 | 0 | /
COc1cccc(NC(=S)NC2CC(C)CC(C)(C)C2)c1 (stereo unspecified) | / | 64* | / | / | / | 1 | 93*
FC(F)(F)c1ccc(N2CCN(c3cc(-c4ccccc4)nc4ncnn34)CC2)nc1 | 74* | 92* | 3 | -5 | -2 | 3 | 48*
O=C(CC1SC(=O)NC1=O)Oc1ccc(/C=N/NC(=O)c2ccccc2O)cc1 (stereo unspecified) | 13 | 1 | 3 | 2 | 0 | 0 | /
O=C(NCCCCCCNC(=O)OCc1ccccc1)OCc1ccccc1 | / | 3 | / | / | 1 | 0 | /
CCOc1ccc(CCNC(=O)Cn2nc(C)c3c(C)n(-c4ccccc4)nc3c2=O)cc1OCC | / | -1 | -2 | -7 | -2 | 0 | /
CC1CCc2c(C(=O)Nc3ccc(OC(F)(F)F)cc3)csc2C1 (stereo unspecified) | 63 | 95* | 4 | 6 | 6 | 1 | 29*
CC(=O)Nc1ccc(SCC(=O)N(C)C2CCS(=O)(=O)C2)cc1 (stereo unspecified) | -8 | 0 | -1 | -2 | 0 | 1 | /
Cc1ccc(NC(=S)NNc2ncc(C(F)(F)F)cc2Cl)cc1 | 57 | -6 | 1 | -3 | -5 | 0 | /
CCc1ccc(OC)c(S(=O)(=O)Nc2ccc(Cc3ccncc3)cc2)c1 | / | 79* | 5 | -1 | 0 | 1 | 83*
COC(=O)c1ccc(CNC(=O)COC(=O)Cc2ccsc2)cc1 | 19 | -1 | 2 | 5 | -2 | 0 | /
Cc1ccc(C)c(OCc2cc(C(=O)NC3CCOC(C)(C)C3)no2)c1 (stereo unspecified) | / | 0 | 4 | -5 | 0 | 0 | /
SMILES | CHOP inhibitor | MPTP block | UPR CHOP act | UPR XBP1 act | GRIN3A LBD mod | aDG glyco act | Rh123 counter | others
CN1CCN(CCNC(=O)c2ccc(CS(=O)c3ccc(Br)cc3)o2)CC1 (stereo unspecified) | / | -1 | / | / | / | 0 | /
COc1cc(CNC(=O)Nc2nc(C(N)Cc3ccc(C(F)(F)F)cc3)cs2)cc(OC)c1OC (stereo unspecified) | / | 4 | / | / | / | 3 | /
CSc1nc(N)nc(SCC(=O)Nc2ccc(Cl)cc2)c1C#N | 10 | 85* | -3 | 0 | 29* | 0 | 82*
CCc1ccccc1NC(=O)Nc1cccc(F)c1 | 19 | 76* | 3 | -1 | -6 | 1 | 81*
CCN(C(=O)CN(C)Cc1cccc(Cl)c1Cl)c1c(N)n(Cc2ccccc2)c(=O)[nH]c1=O | 12 | -1 | 1 | 0 | 1 | 0 | /
CCc1ccc(S(=O)(=O)c2nnn3c2nc(NCCNC(C)=O)c2ccccc23)cc1 | -14 | 65* | -1 | 2 | -6 | 0 | 43*
O=C(COc1ccc(/C=N/NC(=O)c2ccccc2)cc1)Nc1ccc([N+](=O)[O-])cc1 | -30 | -1 | 0 | -2 | 9 | 0 | /
Cn1c(N)c(S(=O)(=O)N2CCN(c3ccccc3F)CC2)c(=O)n(C)c1=O | / | -1 | 0 | -3 | 1 | 0 | /
CC1(C)CC(NC(=O)c2cccc(S(=O)(=O)N(Cc3ccccc3)c3ccccc3)c2)CC(C)(C)N1 | / | 83* | -1 | 5 | -1 | 6.8* | -17 | MPTP abs DR=9.5*;MPTP cs DR=>80
COc1ccc(-c2noc(CSc3nc(-c4ccccc4)cc(=O)[nH]3)n2)cc1OC | 55 | -2 | -3 | -5 | -1 | 0 | /
Cc1cc(C)nc(NC(=O)/C=C/c2ccccc2Cl)n1 | 15 | -4 | 5 | 3 | -2 | 0 | /
COc1cc2cnc(-c3cccnc3)cc2cc1OC | / | -1 | 0 | 9 | -3 | 0 | /
O=[N+]([O-])c1ccc(NC(=S)N2CCN(c3ccccc3)CC2)cc1 | 27 | 72* | 0 | -2 | -8 | 0 | 84*
O=C(Nc1ccc(F)c(Cl)c1)C1Cc2c(-c3ccc4c(c3)OCO4)ccnc2O1 (stereo unspecified) | / | 1 | / | / | / | 0 | /

Assay outcomes as filed in PubChem.
